WT yeast gro inh = growth inhibition of WT yeast, mitochondrial fusion screen; mitochondrial fusion phenotypic screen, WT strain; inhibition, % at 10 µM; 2.1% of 190,000 active; in the data active = inhibition above about 58%; tested in S. cerevisiae
SUMO Mot1 rescue = inhibitors of SUMOylation pathway: yeast Mot1-301 growth rescue | S. cerevisiae Mot1-301 growth rescue, ATP luminescence, 38.5C; percent above DMSO median, 100 means doubled | growth rescue, % at 18.8 µM | 1% of 320,000 active | AID 2716;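 active = every valid replicate shows activation above 250% relative to neutral control wells; inactive = the rest, any valid replicate at or below 250%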;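 note: OY570 slx delta 5 strain wells were the positive control but not used for scaling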
T cruzi repl = T. cruzi replication inhibition. 1.4% of 300,000 active. inhibition, % (test concentration not listed). AID 1885. T. cruzi beta-gal in NIH3T3, luminescence, 90 h;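 active = mean inhibition across valid replicates above about 55%, limit read from the data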;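 note: signal also drops with host cell toxicity which is not excluded here; 0% = plate median of DMSO wells and 100% = zero luminescence signal; higher percent means less beta-gal luminescence so fewer parasites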
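assay system = mouse NIH/3T3 fibroblasts infected with β-gal-expressing T. cruzi Tulahuen C4 | input = 5,000 NIH/3T3 host cells per well | buffer or medium = DMEM plus 2% FBS | timing = 3 h host attachment, then at least 90 h co-culture | measured by = GalScreen luminescence, 60 min | evaluation = luminescence reflecting intracellular parasite burden, expressed as percent inhibition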
CSC inhib = blocks cancer stem cells; cancer stem cell-like cells viability, luminescence; inhibition, % at 7.5 µM; 1.1% of 300,000 active; AID 2717; in the data active = inhibition above about 75%; tested in HMLE shEcad cells
Beta cell apopt = beta cell apoptosis inhibition; INS-1E cytokine-induced death, ATP luminescence, 48 h; percent of positive-control rescue, neutral wells zero; protection from apoptosis, % (concentration not given with the values); 0.8% of 300,000 active;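 active = Every replicate reaches about 75%, or at least half do and their mean reaches it too, limit read from the data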;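 note: 0% = cytokine-treated negative control wells and 100% = positive control rescue; higher means more ATP so stronger rescue from cytokine killing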
Efflux pump mplx = antifungal efflux pump inhibition, Nile Red retention; S. cerevisiae Candida pump triplex; inhibition, % at 10 µM; 0.44% of 330,000 active;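 active = plate passing quality check with inhibition over a set limit, or well fluorescence over plate mean plus 4 SD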;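 note: Nile Red retained in pooled yeast measured as flow cytometry median fluorescence; 0% = buffer negative control and 100% = Enniatin B positive control; higher means more Nile Red kept so more efflux inhibition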
Cmpd fluor yeast = flagged as fluorescent in efflux inhibitor counter-screen | shares compounds with Efflux pump mplx | S. cerevisiae AD/pABC3, compound fluorescence, flow cytometry | AID 588517 | fluorescence ratio to DMSO, % at 10 µM | 4% of 1,700 active;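 active = fluorescence ratio to DMSO above its plate's cutoff, the plate mean ratio plus 5 SD, cut at about 210% in these data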;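 note: unstained yeast with no Nile Red so the signal is compound autofluorescence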
Mdr1 pump inh = blocks the Candida albicans Mdr1 efflux pump in yeast; shares compounds with Efflux pump mplx; S. cerevisiae AD/CaMDR1, Nile Red efflux, flow cytometry; 1% of 1,700 active; inhibition, % at 10 µM; in the data active = inhibition above about 26%;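 note: 0% = DMSO vehicle and 100% = reference inhibitor; higher means more Nile Red retained so more efflux inhibition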
Cdr2 pump inh = inhibitors of Candida albicans Cdr2 efflux pump | AID 588520 | Nile Red retention ratio vs DMSO, % at 10 µM | 4% of 1,700 active | S. cerevisiae AD/CaCDR2, Nile Red retention, flow cytometry | shares compounds with Efflux pump mplx; in the data active = Nile Red retention ratio vs DMSO above about 190%;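 note: higher ratio means more blocking of Cdr2 efflux of the dye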
CaCdr1 efflux inh = Candida Cdr1 efflux pump inhibition. shares compounds with Efflux pump mplx. S. cerevisiae AD/CaCDR1, Nile Red efflux, flow cytometry. inhibition, % at 10 µM. 1% of 1,700 active;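 active = inhibition above the screen-wide mean plus twice its standard deviation, cut at about 32% in these data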
* hit, by the source's call; i = inactive; · = no result shown; + = active, no number. Rows were chosen to be rich in hits. Some 4.8% of all compounds tested hit in one or more screens of this group.

SMILES | WT yeast gro inh | SUMO Mot1 rescue | T cruzi repl | CSC inhib | Beta cell apopt | Efflux pump mplx | Cmpd fluor yeast | Mdr1 pump inh | Cdr2 pump inh | CaCdr1 efflux inh
COc1cc2cc(CN(CCc3ccccc3C)C(=S)NCCCN(C)C)c(=O)[nH]c2cc1OC | -8 | -9 | 13 | 3 | 1 | 8.9* | 105 | 0 | 97 | 0
CC1CCCN(CCCNC(=O)c2ccc(NC(=O)C3=CSCCO3)cc2)C1 (stereo not given) | · | 101 | -3 | -18 | -5 | 0 | · | · | · | ·
CC(C)(CC(=O)O)CC(=O)Nc1ccc(Oc2ccc(C(C)(C)C)cc2)nc1 | · | -19 | -3 | 8 | · | 0 | · | · | · | ·
CC(C)(C)c1ccc(S(=O)(=O)/N=C2\C=C(NS(=O)(=O)c3ccccc3)C(=O)c3ccccc32)cc1 | · | 591 | -6 | -23 | -2 | 0 | · | · | · | ·
Cc1c(C(=O)N2CCCCC2)c(S(=O)(=O)Nc2cccc(Br)c2)c(C)n1C | · | 0 | 32 | -12 | · | 0 | · | · | · | ·
COc1ccc(NC(=S)Nc2ccccc2)c(OC)c1 | -7 | 18 | -6 | 5 | 0 | 1.1* | 107 | 0 | 104 | 0
CCc1ccc(-n2c(=O)c3ccccc3n(CC(=O)NCc3ccco3)c2=O)cc1 | -19 | -8 | -12 | 14 | 15 | 0.8* | 102 | 0 | 101 | 0
COc1ccccc1NC(=O)N1CCC(C(=O)c2ccc(F)cc2)CC1 | -9 | 1 | · | -21 | 2 | 7.5* | 103 | 0 | 101 | 0
COc1ccc(/C(C)=N/NC(=O)CNC(=O)CCc2ccccc2)c(OC)c1 | · | -12 | -9 | 7 | 0 | 0 | · | · | · | ·
Cc1ocnc1C(=O)Nc1ccc(Cl)cc1 | 9 | -8 | -18 | 15 | 4 | 9.8* | 101 | 0 | 106 | 0
CCSc1cnc(-c2ccccc2)n1CC | 2 | 76 | 4 | 0 | -2 | 0.5* | 87 | 0 | 98 | 0
COc1ccc(Cl)cc1C(=O)O/N=C(\N)c1ccc(Cl)cc1 | 3 | 94 | -14 | -7 | 9 | 6.5* | 113 | 0 | 110 | 0
O=[N+]([O-])c1ccc(Oc2cccc3cccnc23)c([N+](=O)[O-])c1 | 63* | 6 | 29 | 52 | 46 | 0.9* | 123 | 0 | 123 | 0
O=C(CSc1nc(=O)n(CCCN2CCOCC2)c2c1CCC2)Nc1ccc([N+](=O)[O-])cc1 | · | 154 | -4 | -5 | -3 | 0 | · | · | · | ·
NS(=O)(=O)c1cccc(NC(=O)COC(=O)CCCc2c[nH]c3ccccc23)c1 | -8 | -6 | -9 | 6 | -3 | 0 | · | · | · | ·
COCCNC(=O)C(c1ccc(F)cc1)N(C(=O)CCC(=O)Nc1ccccn1)c1ccc(C)cc1 (stereo not given) | · | -8 | 19 | -2 | 1 | 0 | · | · | · | ·
N=c1n(CC(=O)c2cccc([N+](=O)[O-])c2)c2ccccc2n1Cc1ccccc1 | 20 | -1 | 11 | 24 | 25 | 0 | · | · | · | ·
C[C@H](NC(=O)CCCOc1ccc(Cl)cc1Cl)c1nnc2ccccn12 | · | -1 | -4 | -31 | -2 | 0 | · | · | · | ·
COc1cc(CNCCN2CCOCC2)ccc1OCc1ccc(Cl)cc1 | 3 | 38 | 49 | 7 | 3 | 0 | · | · | · | ·
CCN1/C(=C2/SC(=S)N(NC(C)=O)C2=O)Sc2ccccc21 | · | 69 | 5 | 4 | 4 | 0.8* | 100 | 0 | 96 | 0
COc1ccc(-c2cc(C(=O)NCCN3CCOCC3)c3ccccc3n2)cc1 | -11 | 9 | -2 | -10 | 3 | 0 | 108 | 0 | 106 | 0
Cc1ccc(Cn2nnc3c(=O)[nH]c(C4CCN(S(=O)(=O)c5ccccc5)CC4)nc32)cc1 | 4 | 7 | -4 | 12 | 2 | 0 | 102 | 0 | 110 | 0
O=C(COC(=O)c1ccc(O)cc1O)NC(=O)NCc1ccccc1 | · | · | · | · | · | 0 | · | · | · | ·
Cc1nc2ccc(NC(=O)Cc3ccc4c(c3)OCCO4)cc2s1 | 56 | 4 | 3 | -22 | -5 | 8.2* | 119 | 0 | 108 | 0
CC1CC(=O)N(CC(=O)Nc2ccc3c(c2)OCO3)c2ccccc2S1 (stereo not given) | -1 | 101 | 1 | -13 | -5 | 0 | 80 | 0 | 89 | 0
N#Cc1nc(COc2ccc(Cl)cc2Cl)oc1N1CCOCC1 | 29 | -26 | 19 | 16 | -8 | 0.8* | 109 | 0 | 108 | 0
COc1ccc(-c2ccccc2[C@H]2[C@@H]3C=CC[C@@H](C)[C@@H]3C(=O)N2Cc2ccccc2)cc1 | · | · | · | · | · | 0 | · | · | · | ·
O=C1c2cccc3c([N+](=O)[O-])ccc(c23)C(=O)N1c1ccccn1 | 15 | 75 | 20 | 105* | · | 0.7* | 149 | 1 | 139 | 1
COc1cc2c(cc1NC(=O)CSc1nnc(Cc3cccs3)n1Cc1ccco1)oc1ccccc12 | 9 | -1 | 51 | 51 | -2 | 0 | 91 | 0 | 93 | 0

Screens from PubChem.
